Compound activity from PubChem BioAssay.
CendR NRP1 mod = NRP-1/CendR interaction modulation. FAM-RPARPAR peptide binding to NRP-1, fluorescence polarization. 360,000 tested, 0.85% active. inhibition, % at 25 µM;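 active = inhibition or corrected inhibition above about 18%, plus a signal ratio from 0.5 to 1.5, limit read from the data, passing the limit was not always enough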
Exocytosis inh = blocks lytic granule exocytosis. TALL-104 LAMP-1 surface exposure, flow cytometry; cells stimulated with thapsigargin and PMA. 360,000 tested, 0.66% active. inhibition, % at 10 µM;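 active = inhibition above about 55%, limit read from the data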
ARFGAP1 inh = inhibitors of rat ARFGAP1 | Arfgap1-stimulated ARF1 GTP hydrolysis, GDP FP detection | AID 651572 | 360,000 tested, 0.26% active | inhibition, % at 16.5 µM | Q62848;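 active = inhibition above a per-plate limit, mean inhibition of low control wells plus 3 SD, cut at about 25% in these data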;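 note: 0% = DMSO wells with enzyme and 100% = wells lacking Arfgap1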
Target sequence (Q62848 1-136 limits assumed): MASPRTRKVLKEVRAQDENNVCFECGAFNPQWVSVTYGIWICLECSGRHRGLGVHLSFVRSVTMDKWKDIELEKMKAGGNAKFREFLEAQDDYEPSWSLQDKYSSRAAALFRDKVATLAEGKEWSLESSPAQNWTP
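material = rat Arfgap1 catalytic domain, aa 1-136 | also added = human ARF1(Δ1-17)-GTP substrate | compound dosing = one concentration, 16.5 µM, DMSO 1.26% | times = GTP hydrolysis reaction 2 h at 25 °C | measured by = FP, GDP Alexa 633 tracer displaced from anti-GDP antibody, 620/688 nm | evaluation = percent inhibition of Arfgap1-stimulated GTP hydrolysis | replication = single well per compound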
ASAP1 GAP inh = inhibitors of human ASAP1 ArfGAP activity; Q9ULH1; ASAP1-stimulated ARF1 GTP hydrolysis, GDP FP detection; inhibition, % at 16.5 µM; 360,000 tested, 0.19% active; AID 624377; in the data active = inhibition above about 25%;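 note: 0% = vehicle with enzyme and substrate and 100% = no enzyme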
Target sequence (Q9ULH1 325-724 limits assumed): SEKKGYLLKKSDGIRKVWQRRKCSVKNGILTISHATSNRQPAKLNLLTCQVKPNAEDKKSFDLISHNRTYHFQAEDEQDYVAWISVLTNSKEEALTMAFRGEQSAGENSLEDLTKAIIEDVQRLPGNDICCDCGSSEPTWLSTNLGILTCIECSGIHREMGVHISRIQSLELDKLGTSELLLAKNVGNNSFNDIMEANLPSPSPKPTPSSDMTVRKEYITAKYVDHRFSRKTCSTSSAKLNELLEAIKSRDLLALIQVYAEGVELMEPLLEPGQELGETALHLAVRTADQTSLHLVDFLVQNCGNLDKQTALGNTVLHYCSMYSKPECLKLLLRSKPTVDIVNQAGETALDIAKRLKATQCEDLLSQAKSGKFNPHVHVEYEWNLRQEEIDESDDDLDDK
V-ATPase pHluor = regulators of yeast V-ATPase proton transport | S. cerevisiae, pHLuorin cytosolic pH fluorescence | response, % at 10 µM | 350,000 tested, 0.37% active; in the data active = response mostly above about 7.3%, no sharp cut-off; inactive = mostly below about 5.4%; note: actives read high
Numbers without * were called inactive. Sampled rows, rich in hits. Any-hit rate of the full collection: about 2.2%.

`CN1CCN(C2=C(Cl)C(=O)c3ccccc3C2=O)CC1` gave CendR NRP1 mod 36*, Exocytosis inh -3, ARFGAP1 inh -13, ASAP1 GAP inh 7 and V-ATPase pHluor 3.
CCOC(=O)c1c[nH]c(=S)n(-c2ccccc2)c1=O was read as CendR NRP1 mod 2, Exocytosis inh -5, ARFGAP1 inh 1, ASAP1 GAP inh 6 and V-ATPase pHluor -4.
For Cc1ccc(S(=O)(=O)CCC(=O)OCc2nnc(-c3ccccc3)o2)cc1 the results were CendR NRP1 mod -3, Exocytosis inh 2, ARFGAP1 inh 3, ASAP1 GAP inh 0 and V-ATPase pHluor -3.
CCOP(=O)(OCC)/C(=N/OC(=O)c1ccc(OC)cc1)C(N)=O was read as CendR NRP1 mod -2, Exocytosis inh 70*, ARFGAP1 inh 6, ASAP1 GAP inh -12 and V-ATPase pHluor 1.
`CCOc1cc(/C=N/n2cnnc2)ccc1OCC(=O)Nc1ccccc1OC` gave CendR NRP1 mod 20*, Exocytosis inh -4, ARFGAP1 inh -4, ASAP1 GAP inh 12 and V-ATPase pHluor -1.
For CCCCOCCCNC(=O)C[C@H]1C[C@@]2(C(=O)OC)C(=C[C@H](COCc3ccccc3)O[C@@H]2C)N(CCC2=CCCCC2)C1=O the results were ARFGAP1 inh -6 and ASAP1 GAP inh 2.
For CCOC(=O)[C@H]1[C@H]2COc3cc(OC)ccc3[C@@H]2N2C(=O)N(c3cccc(F)c3)C(=O)[C@@]12C the results were CendR NRP1 mod 13, Exocytosis inh -4, ARFGAP1 inh 3, ASAP1 GAP inh 10 and V-ATPase pHluor 0.
CCOc1cc(CNS(=O)(=O)c2cn(C)cn2)cc(OCC)c1OCC was read as CendR NRP1 mod 22*, Exocytosis inh -4, ARFGAP1 inh -6, ASAP1 GAP inh 5 and V-ATPase pHluor -1.
`Cn1c(=O)c(Nc2ccc(O)cc2)c2c3c(cccc31)C(=O)c1ccccc1-2` gave CendR NRP1 mod 81*, Exocytosis inh 39, ARFGAP1 inh 5, ASAP1 GAP inh -2 and V-ATPase pHluor 2.
For CN(Cc1cnn(C)c1)C(=O)c1cc2ccccc2oc1=O the results were CendR NRP1 mod 52*, Exocytosis inh 0, ARFGAP1 inh -6, ASAP1 GAP inh -1 and V-ATPase pHluor -2.
For Cc1ccc(S(=O)(=O)N2CCN(C(=O)N3CCOCC3)C2C)cc1 (configuration not stated) the results were CendR NRP1 mod 0, Exocytosis inh 2, ARFGAP1 inh -6, ASAP1 GAP inh -13 and V-ATPase pHluor 1.
For C[C@H](NC(=O)c1[nH]cnc1C(=O)Nc1ccccc1)c1ccccc1 the results were CendR NRP1 mod 26*, Exocytosis inh -12, ARFGAP1 inh 5, ASAP1 GAP inh 2 and V-ATPase pHluor 4.
For O=C(Cc1ccc(Cl)cc1)NNC(=S)NC(=O)c1cccs1 the results were CendR NRP1 mod 37*, Exocytosis inh -4, ARFGAP1 inh -4, ASAP1 GAP inh -8 and V-ATPase pHluor 3.
Screening Cn1nnnc1SCc1nnc(-c2ccc(F)cc2)o1 returned CendR NRP1 mod 25*, Exocytosis inh 1, ARFGAP1 inh 10, ASAP1 GAP inh -3 and V-ATPase pHluor -1.
O=C(O)[C@@H]1C[C@@H](O)CN1 was read as ARFGAP1 inh 0 and ASAP1 GAP inh 3.
Screening CC(C)NC(=O)Nc1ccc2c(c1)C(=O)N([C@H](C)CO)C[C@H](C)[C@@H](CN(C)S(=O)(=O)c1cccs1)O2 returned CendR NRP1 mod 25*, Exocytosis inh 0, ARFGAP1 inh 13, ASAP1 GAP inh -3 and V-ATPase pHluor -5.
`CN(C)/N=C/C=C1\CCC/C(=C\c2ccc(F)c(F)c2)C1=O` gave CendR NRP1 mod -32, Exocytosis inh 90*, ARFGAP1 inh 6, ASAP1 GAP inh -10 and V-ATPase pHluor 0.
Screening Cc1ccc(CNC(=O)Cn2ccc(NC(=O)OCc3ccccc3)nc2=O)o1 returned CendR NRP1 mod 7, Exocytosis inh 0, ARFGAP1 inh -6, ASAP1 GAP inh -12 and V-ATPase pHluor -2.
`CC(C)(C)OC(=O)NCCc1n[nH]c(=S)o1` gave CendR NRP1 mod 27*, Exocytosis inh -4, ARFGAP1 inh 7, ASAP1 GAP inh 18 and V-ATPase pHluor 0.
CC(C)CCc1noc(CN(C)CCC2CCOCC2)n1 was read as CendR NRP1 mod -13, Exocytosis inh 1, ARFGAP1 inh -5, ASAP1 GAP inh 1 and V-ATPase pHluor -1.
Screening COC(=O)CCC(=O)OC1(C)C(=O)C=C2C=C(C3CC3)N(CCc3c[nH]c4ccccc34)C=C2C1=O (configuration not stated) returned CendR NRP1 mod 0, Exocytosis inh -4, ARFGAP1 inh -12, ASAP1 GAP inh -3 and V-ATPase pHluor -8.
`O=S1(=O)N[C@H](Cc2ccccc2)COc2cccc(N3CCCCC3)c21` gave ARFGAP1 inh 8 and ASAP1 GAP inh 2.
`Oc1cc(NCCN2CCOCC2)cc2cccnc12` gave CendR NRP1 mod 29*, Exocytosis inh -2, ARFGAP1 inh -7, ASAP1 GAP inh -1 and V-ATPase pHluor -4.
For O=C(c1ccc(C(F)(F)F)cc1)N1CCC(=O)N(C(CO)Cc2ccccc2)CC1 (configuration not stated) the results were CendR NRP1 mod 26*, Exocytosis inh 11, ARFGAP1 inh 4, ASAP1 GAP inh -11 and V-ATPase pHluor 6.
CC(C)[C@H](NC(=O)C1CC1)C(=O)N1CCC[C@H]1C(=O)NCCc1ccccc1Cl was read as ARFGAP1 inh -2 and ASAP1 GAP inh 24.
`Cc1ccc(S(=O)(=O)CCC(=O)OCC(=O)c2cc(C)ccc2C)cc1` gave CendR NRP1 mod 12, Exocytosis inh -6, ARFGAP1 inh 7, ASAP1 GAP inh -2 and V-ATPase pHluor 4.
Screening CCOC(=O)C1(Cc2ccccc2)CCN(Cc2cccn2-c2nccs2)CC1 returned CendR NRP1 mod 33*, Exocytosis inh 4, ARFGAP1 inh -6, ASAP1 GAP inh -2 and V-ATPase pHluor 0.
`CCN1CCN(Cc2ccc(NC(=O)c3cc(NC(=O)c4ccno4)cc(OC)c3)cc2C(F)(F)F)CC1` gave CendR NRP1 mod -2, Exocytosis inh 2, ARFGAP1 inh 1, ASAP1 GAP inh 9 and V-ATPase pHluor -3.
O=C(O)c1cc(-c2ccccc2)n(-c2ccc(Cl)cc2)n1 was read as CendR NRP1 mod -7, Exocytosis inh 13, ARFGAP1 inh 0, ASAP1 GAP inh -9 and V-ATPase pHluor 0.
`COc1ccccc1-c1nnc(SC(C)C(=O)Nc2ccc(C(N)=O)cc2)o1` (configuration not stated) gave CendR NRP1 mod 0, Exocytosis inh 0, ARFGAP1 inh -13, ASAP1 GAP inh 4 and V-ATPase pHluor 1.
For CCCCOP(=O)(OCCCC)C1(NS(=O)(=O)c2ccccc2)C=CC(=O)c2ccccc21 (configuration not stated) the results were CendR NRP1 mod 11, Exocytosis inh 99*, ARFGAP1 inh 8, ASAP1 GAP inh -2 and V-ATPase pHluor -75.
CC(C)(C)OC(=O)N1CCC(NC(=O)c2nc[nH]c2C(=O)N2CCc3ccccc3C2)CC1 was read as CendR NRP1 mod 30*, Exocytosis inh -3, ARFGAP1 inh 1, ASAP1 GAP inh 5 and V-ATPase pHluor -4.
